Data on 1 molecule can be found in ChEMBL document CHEMBL5500386, “Design, synthesis and bioactivity evaluation of 4-hydroxycoumarin derivatives as potential anti-inflammatory agents against acute lung injury and colitis” (Eur J Med Chem, 2024).

Usually inhibition stands for the relative decrease from the control value, in per cent. A word on the Cmax: it is the highest concentration seen after dosing. One may read the AUC(0-inf) as total exposure, with the tail of the curve extrapolated. A higher AUC(0-inf) goes with high exposure. As usually defined, the AUC(0-t) is exposure summed from dosing to a finite time, without extrapolation to infinity. The low end stands for less exposure, the high end for more exposure.

Active and inactive are the calls of the source. The rule behind the calls is not given here.

Data set [1] deals with Mus musculus. In words: Protection against LPS-induced C57BL/6 mouse model of acute lung injury assessed as reduction in destruction of the alveolar cell structure at 20 mg/kg, po administered 3 times for every 12 hrs followed by LPS stimulation at 5 mg/kg and measured after 6 hrs by H and E staining based analysis. It counts as functional, organism-based. The note with it: time 30.0 hrs. An outline of the steps:
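LPS-induced ALI in C57BL/6 mice: 20 mg/kg orally three times at 12 h intervals, then intratracheal LPS 5 mg/kg, killed at 6 h. Lungs paraffin-embedded, cut into 5 μm sections and H&E stained. Viewed at ×20.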

Data set [2] concerns Mus musculus. In words: Antiinflammatory activity in DSS-induced male C57BL/6 mouse model of inflammatory bowel disease assessed as decrease in disease index at 20 mg/kg, IG administered with compound and DSS for 7 days followed by DSS replacement with distilled water for 3 days. It counts as functional, organism-based. The note with it: time 10.0 day.
For data set [3], the target named is Mitogen-activated protein kinase 9 (Homo sapiens) (UniProt P45984). Nature of the data set: Inhibition of JNK2 (unknown origin) at 10 uM relative to control.
The nature of data set [4]: Cmax in male Sprague-Dawley rat at 1 mg/kg, iv measured upto 24 hrs by triple quadrupole mass spectrometric analysis. It counts as ADME, organism-based. To be noted: in vivo. An outline of the steps: (§1)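 Male SD rats (8 weeks, 200 g ± 20 g), n = 3 per route. Oral: 10 mg/kg by gavage in 0.05 % DMSO/normal saline, tail-vein blood at 13 times from 10 min to 24 h. IV: 1 mg/kg tail vein in 5 % DMSO/30 % PEG400/65 % saline, 14 samples from 5 min to 24 h. Heparinised plasma precipitated with acetonitrile containing internal standard. Non-compartmental analysis on mean concentrations.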

Data set [5] concerns Mus musculus. In words: Antiinflammatory activity in DSS-induced male C57BL/6 mouse model of inflammatory bowel disease assessed as normal appearance of crypt cells at 20 mg/kg, IG administered with compound and DSS for 7 days followed by DSS replacement with distilled water for 3 days by H and E staining based analysis. The note with it: time 10.0 day. It counts as functional, organism-based.

Data set [6] in a line: AUC (0 to infinity) in male Sprague-Dawley rat at 1 mg/kg, iv measured upto 24 hrs by triple quadrupole mass spectrometric analysis. It counts as ADME, organism-based. The note with it: in vivo. An outline of the steps:
as §1

Data set [7] addresses T1, Inhibitor of nuclear factor kappa-B kinase subunit beta (Homo sapiens) (UniProt O14920).
T1 sequence (whole entry): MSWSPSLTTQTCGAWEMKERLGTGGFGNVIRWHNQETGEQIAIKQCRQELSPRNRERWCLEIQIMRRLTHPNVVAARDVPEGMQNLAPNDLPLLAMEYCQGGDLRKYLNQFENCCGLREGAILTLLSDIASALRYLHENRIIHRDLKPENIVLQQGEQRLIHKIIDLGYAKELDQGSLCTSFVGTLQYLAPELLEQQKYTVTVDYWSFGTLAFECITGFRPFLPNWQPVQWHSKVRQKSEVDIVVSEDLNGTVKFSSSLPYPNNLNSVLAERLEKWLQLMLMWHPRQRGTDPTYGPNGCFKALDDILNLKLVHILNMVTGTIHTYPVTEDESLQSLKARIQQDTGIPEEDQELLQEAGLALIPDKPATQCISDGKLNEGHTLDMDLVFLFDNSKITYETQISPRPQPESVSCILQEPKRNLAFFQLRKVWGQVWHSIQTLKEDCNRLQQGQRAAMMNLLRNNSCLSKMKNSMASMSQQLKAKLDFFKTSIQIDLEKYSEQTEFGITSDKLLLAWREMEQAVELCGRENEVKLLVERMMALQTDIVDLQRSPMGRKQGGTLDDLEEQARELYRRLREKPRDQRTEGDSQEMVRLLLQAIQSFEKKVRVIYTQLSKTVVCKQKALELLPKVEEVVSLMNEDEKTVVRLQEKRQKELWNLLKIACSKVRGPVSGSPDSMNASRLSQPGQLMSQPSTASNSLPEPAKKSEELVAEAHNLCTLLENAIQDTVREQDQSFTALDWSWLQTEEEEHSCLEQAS
Nature of the data set: Inhibition of IKKbeta (unknown origin) at 10 uM relative to control.

Data set [8] deals with Mus musculus. In words: Antiinflammatory activity in DSS-induced male C57BL/6 mouse model of inflammatory bowel disease assessed as reduction in red and white pulp merging in spleen at 20 mg/kg, IG administered with compound and DSS for 7 days followed by DSS replacement with distilled water for 3 days by H and E staining based analysis. It counts as functional, organism-based. The note with it: time 10.0 day.

The subject of another data set is J774.A1. In words: Inhibition of LPS-induced NF-kappaB activation in mouse J774.A1 cells assessed as reduction in p65 phosphorylation at 5 to 20 uM pretreated for 2 hrs followed by LPS stimulation and measured after 30 mins by Western blot analysis. The note with it: dose 5-20 µM, time 2.5 hrs. It counts as cell-based. An outline of the steps: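 J774A.1 macrophages pretreated with 20, 10 or 5 μM for 2 h, then LPS 0.5 μg/mL for 30 min. RIPA lysates quantified by Bradford. 40 μg run on 12.5 % SDS-PAGE and transferred to PVDF. Blocked 1.5 h in BSA, primary antibody overnight at 4 °C, secondary 2 h at room temperature, detected by ECL.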
A general note: Immunoblotting shows a protein as a band on a membrane.

The nature of data set [9]: Cmax in male Sprague-Dawley rat at 10 mg/kg, po measured upto 24 hrs by triple quadrupole mass spectrometric analysis. It counts as ADME, organism-based. The note with it: in vivo.
A short description of data set [10]: AUC (0 to t) in male Sprague-Dawley rat at 10 mg/kg, po measured upto 24 hrs by triple quadrupole mass spectrometric analysis. It counts as ADME, organism-based. The note with it: in vivo. An outline of the steps:
as §1

Data set [11] relates to Mus musculus. Nature of the data set: Protection against LPS-induced C57BL/6 mouse model of acute lung injury assessed as reduction in protein level in BALF at 20 mg/kg, po administered 3 times for every 12 hrs followed by LPS stimulation at 5 mg/kg and measured after 6 hrs. It counts as functional, organism-based. To be noted: time 30.0 hrs. The essentials:
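C57BL/6 mice, 6 per group. Gavaged at 20 mg/kg three times at 12 h intervals; controls received saline, and dexamethasone 20 mg/kg served as reference. After the last dose, LPS 5 mg/kg given intratracheally. At 6 h, blood collected for serum IL-6 by ELISA. Left lung lavaged with 3 × 200 μL saline, and BALF assayed for IL-6, total protein and neutrophil count. Mean ± SEM, n = 6.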

Data set [12] deals with Mus musculus. Nature of the data set: Protection against LPS-induced C57BL/6 mouse model of acute lung injury assessed as reduction in destruction of the alveolar cell structure at 20 mg/kg, po administered 3 times for every 12 hrs followed by LPS stimulation at 5 mg/kg and measured after 6 hrs by immunohistochemical staining based analysis. It counts as functional, organism-based. To be noted: time 30.0 hrs. The essentials:
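LPS-induced ALI in C57BL/6 mice: 20 mg/kg orally three times at 12 h intervals, then intratracheal LPS 5 mg/kg, lungs taken at 6 h. F4/80 IHC: xylene deparaffinisation, citrate pH 6 retrieval for 25 min, primary antibody at 4 °C for 12 h, secondary 1:2000, DAB and hematoxylin. Viewed at ×20.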

Data set [13] in a line: Acute toxicity in male ICR mouse assessed as reduction in body weight at 500 to 1000 mg/kg, po administered daily for 10 days and measured daily for 2 to 10 days. It counts as organism-based. The note with it: in vivo, 240 h, dose 500-1000 mg/kg, time 10 day. An outline of the steps: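 Male ICR mice (8 weeks, 30 g ± 2 g), acclimatised 1 week, randomised into 1000 mg/kg, 500 mg/kg and untreated control groups (n = 24 total). Dosed by daily gavage, compound dissolved in 0.5 % DMSO then added to normal saline. Body weight and behaviour recorded daily. Euthanised after 10 days; heart, liver, spleen, lung and kidney examined by H&E staining.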

Sequence of Mitogen-activated protein kinase 9 (Homo sapiens) (P45984 whole entry, looked up): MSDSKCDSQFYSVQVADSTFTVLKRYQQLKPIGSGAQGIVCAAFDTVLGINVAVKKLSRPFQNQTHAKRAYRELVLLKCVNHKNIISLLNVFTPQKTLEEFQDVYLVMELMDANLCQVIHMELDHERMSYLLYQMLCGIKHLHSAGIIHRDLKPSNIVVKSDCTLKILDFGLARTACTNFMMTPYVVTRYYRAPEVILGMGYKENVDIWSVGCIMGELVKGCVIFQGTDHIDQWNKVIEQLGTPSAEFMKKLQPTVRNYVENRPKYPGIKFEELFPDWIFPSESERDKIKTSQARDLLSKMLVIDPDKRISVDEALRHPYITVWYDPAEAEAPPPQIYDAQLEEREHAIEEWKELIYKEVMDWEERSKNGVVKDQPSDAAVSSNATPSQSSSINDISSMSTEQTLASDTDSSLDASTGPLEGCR

In the case of `CC(=O)N1CCN(CCOc2cc(=O)oc3ccccc23)CC1`, the outcome in the data set on Mus musculus [1], in the data set on Mus musculus [2], with Mus musculus [5], in the data set with Mus musculus [8], in the data set with Mus musculus [11] and in the data set on Mus musculus [12] was Active. Moreover, the inhibition is 5.93% in data set [3] and -9.11% in data set [7]. For the same molecule, the Cmax in data set [4] was found to be 2030 ng/mL; in data set [9], 1010 ng/mL. In data set [6], this molecule returned an AUC(0-inf) of 1020 ng·h/mL. Besides, the inhibition entry in the data set on J774.A1 was “inactive”. The same molecule came in with an AUC(0-t) at 24 h in data set [10] of 2670 ng·h/mL. In addition, the Activity entry in data set [13] was “Non-Toxic”.
